# Measurements reported in ChEMBL document CHEMBL1121771, “Chemistry and hypoglycemic activity of benzimidoylpyrazoles” (J Med Chem, 1981).
# Legend:
# [1] = species on record: Rattus norvegicus; experiment: Percent change in blood glucose concentration in glucose-primed rat to that of control rats.; format: functional
# How it was run: (§1)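 Male Sprague-Dawley rats (140-150 g), groups of six, fasted 16 h, then given 100 mg glucose sc in 0.5 mL isotonic NaCl. Test compound given orally right after as an aqueous carboxymethylcellulose suspension (0.5 mL); controls received vehicle. Blood was taken by cardiac puncture under light ether anesthesia 2 h later. Glucose measured by Autoanalyzer modification of Hoffman method; mean percent change versus control group.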
# [2] = tested on: Rattus norvegicus; experiment: Blood glucose concentration 2 hours after the administration in glucose-primed rat at 100 mg/kg.; format: functional; how it was run: as §1
# [3] = tested on: Rattus norvegicus; experiment: Percent reduction in blood glucose after perorally administration of compound at 100 mg/kg in non-glucose-primed rat; format: functional; settings: route oral
# [4] = tested on: Rattus norvegicus; experiment: Blood glucose concentration at 2 hours after the administration in glucose-primed rat; format: functional; how it was run: as §1
# [5] = tested on: Rattus norvegicus; experiment: Percent reduction in blood glucose after perorally administration of compound at 300 mg/kg in alloxanized rat; format: functional; settings: route oral
# How it was run: (§2)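 Male Sprague-Dawley rats (180-220 g) made diabetic with 225 mg/kg alloxan monohydrate intraabdominally; glucosuria checked by reagent strip after 3 days, positives grouped in sixes. Control tail-vein blood taken, oral compound given, blood resampled at 5 h. Reported as percent change in blood glucose versus pretreatment.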
# [6] = tested on: Rattus norvegicus; experiment: Percent reduction in blood glucose after perorally administration of compound at 100 mg/kg in glucose-primed rat; format: functional; settings: route oral; how it was run: as §1
# [7] = tested on: Rattus norvegicus; experiment: Percent reduction in blood glucose after perorally administration of compound at 25 mg/kg in adrenalectomized rat; format: functional; settings: route oral
# [8] = tested on: Rattus norvegicus; experiment: Percent reduction in blood glucose after perorally administration of compound at 25 mg/kg in glucose-primed rat; format: functional; settings: route oral; how it was run: as §1
# [9] = Lethal dose after intraperitoneal administration in mouse; settings: in vivo, ip
# [10] = tested on: Cavia porcellus; experiment: Percent reduction in blood glucose after perorally administration of compound at 100 mg/kg in normal fasted guinea pig; format: functional; settings: route oral
# How it was run: (§3)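 Hartley guinea pigs (450-500 g), male and female, grouped by sex in fours, food withheld 18 h, water allowed. Zero-time blood taken by cardiac puncture, then oral dosing, with a second cardiac sample 5 h later. Reported as percent change in blood glucose relative to the pretreatment value.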
# [11] = tested on: Rattus norvegicus; experiment: Percent reduction in blood glucose after perorally administration of compound at 50 mg/kg in glucose-primed rat; format: functional; settings: route oral; how it was run: as §1
# [12] = Lethal dose after peroral administration in mouse; settings: in vivo, po
# [13] = tested on: Cavia porcellus; experiment: Percent reduction in blood glucose after perorally administration of compound at 30 mg/kg in normal fasted guinea pig; format: functional; settings: route oral; how it was run: as §3
# [14] = tested on: Rattus norvegicus; experiment: Percent reduction in blood glucose after perorally administration of compound at 100 mg/kg in non-glucose-primed rat; settings: route oral
# [15] = tested on: Rattus norvegicus; experiment: Percent reduction in blood glucose after perorally administration of compound at 29.2 mg/kg in alloxanized rat; format: functional; settings: route oral; how it was run: as §2
# [16] = tested on: Rattus norvegicus; experiment: Percent reduction in blood glucose after perorally administration of compound at 25 mg/kg in adrenalectomized rat; settings: route oral
# [17] = tested on: Rattus norvegicus; experiment: Percent reduction in blood glucose after perorally administration of compound at 300 mg/kg in non-glucose-primed rat; settings: route oral
# [18] = tested on: Rattus norvegicus; experiment: Percent reduction in blood glucose after perorally administration of compound at 120 mg/kg in non-glucose-primed rat; format: functional; settings: route oral
# [19] = tested on: Rattus norvegicus; experiment: Percent reduction in blood glucose after perorally administration of compound at 80 mg/kg in non-glucose-primed rat; format: functional; settings: route oral
# [20] = tested on: Cavia porcellus; experiment: Percent reduction in blood glucose after perorally administration of compound at 25 mg/kg in normal fasted guinea pig; format: functional; settings: route oral; how it was run: as §3
# [21] = tested on: Rattus norvegicus; experiment: Percent reduction in blood glucose after perorally administration of compound at 100 mg/kg in alloxanized rat; format: functional; settings: route oral; how it was run: as §2
# [22] = tested on: Rattus norvegicus; experiment: Percent reduction in blood glucose after perorally administration of compound at 20 mg/kg in adrenalectomized rat; format: functional; settings: route oral
# [23] = tested on: Rattus norvegicus; experiment: Percent reduction in blood glucose after perorally administration of compound at 500 mg/kg in glucose-primed rat; format: functional; settings: route oral; how it was run: as §1
# [24] = tested on: Cavia porcellus; experiment: Percent reduction in blood glucose after perorally administration of compound at 150 mg/kg in normal fasted guinea pig; format: functional; settings: route oral; how it was run: as §3
# [25] = tested on: Cavia porcellus; experiment: Percent reduction in blood glucose after perorally administration of compound at 160 mg/kg in normal fasted guinea pig; format: functional; settings: route oral; how it was run: as §3
# [26] = tested on: Rattus norvegicus; experiment: Percent reduction in blood glucose after perorally administration of compound at 10 mg/kg in adrenalectomized rat(p= 0.05); format: functional; settings: route oral
# [27] = tested on: Rattus norvegicus; experiment: Percent reduction in blood glucose after perorally administration of compound at 10 mg/kg in glucose-primed rat; format: functional; settings: route oral; how it was run: as §1
# [28] = tested on: Rattus norvegicus; experiment: Percent reduction in blood glucose after perorally administration of compound at 25 mg/kg in non-glucose-primed rat; format: functional; settings: route oral
# [29] = tested on: Rattus norvegicus; experiment: Percent reduction in blood glucose after perorally administration of compound at 250 mg/kg in glucose-primed rat; format: functional; settings: route oral; how it was run: as §1
# [30] = tested on: Cavia porcellus; experiment: Percent reduction in blood glucose after perorally administration of compound at 125 mg/kg in normal fasted guinea pig; format: functional; settings: route oral; how it was run: as §3
Compound,Change [1],Blood glucose [2],Blood glucose [4],further results
COC(=O)c1cc(C)n(/C(=N\CC(C)C)c2ccc(C)cc2)n1,19%,65.2%,–,–
COC(=O)c1cc(C)n(/C(=N\CC(C)C)c2ccc(F)cc2)n1,1.3%,68.9%,–,–
CCC/N=C(/c1ccccc1)n1nc(C(=O)OC)cc1C,6.2%,80.5%,–,–
C=CC/N=C(/c1ccccc1)n1nc(C(=O)OC)cc1C,7%,69.6%,–,–
COC(=O)c1cc(-c2ccc(Cl)cc2)n(/C(=N\c2ccc(OC)cc2)c2ccccc2)n1,3.9%,78.4%,–,–
COC(=O)c1cc(C)n(/C(=N\c2ccc(OC)cc2)c2ccccc2)n1,40%,–,62.2%,Reduction [3]: 31.5%; Reduction [5]: 49%; Reduction [6]: 51.3%; Reduction [7]: 44.3%; Reduction [8]: 35.2%; LD50 [9]: 1000 mg/kg; Reduction [10]: 21%; Reduction [11]: 33.8%; LD50 [12]: 1000 mg/kg
CCCC/N=C(/c1ccccc1)n1nc(C(=O)OC)cc1C,21.2%,66.1%,–,–
CC/N=C(/c1ccccc1)n1nc(C(=O)OC)cc1C,34%,54.9%,–,–
COC(=O)c1cc(C)n(/C(=N\c2ccc(C)cc2)c2ccc(C)cc2)n1,25.4%,–,60.4%,–
COC(=O)c1cc(C)n(/C(=N\c2ccccc2)c2ccccc2OC)n1,25.7%,–,58.3%,–
COC(=O)c1cc(C)n(/C(=N\CC(C)C)c2ccccc2)n1,25.5%,59.7%,–,–
COc1ccc(/N=C(/c2ccccc2)n2nc(C)cc2C)cc1,27.2%,–,60.6%,–
Cc1cc(C)n(/C(=N\C2CCCCC2)c2ccccc2)n1,13.6%,69.8%,–,–
COC(=O)c1cc(C)n(/C(=N\c2ccc(OC)c(OC)c2)c2ccccc2)n1,34.1%,–,58%,–
COC(=O)c1cc(C)n(/C(=N\c2ccccc2)c2ccccc2)n1,34.3%,–,58%,–
COC(=O)c1cc(C)n(/C(=N\c2ccccc2OC)c2ccccc2)n1,35.1%,–,96%,–
COC(=O)c1cc(C)n(/C(=N\C2CCCCC2)c2ccccc2)n1,34.5%,–,52.1%,Reduction [13]: 0%; Reduction [4]: 27%; Reduction [14]: 7.6%; LD50 [9]: 1000 mg/kg; Reduction [15]: 29.5%; Reduction [16]: 32%; LD50 [12]: 1000 mg/kg
COC(=O)c1cc(-c2ccc(Cl)cc2)n(/C(=N\c2ccccc2)c2ccccc2)n1,5.6%,81.1%,–,–
COC(=O)c1cc(C)n(/C(=N\CC(C)C)c2cccc(C(F)(F)F)c2)n1,25.2%,62.2%,–,–
COC(=O)c1cc(C)n(/C(=N\C2CCCCC2)c2ccccc2OC)n1,20.5%,–,68.4%,–

Compound,Change [1],Blood glucose [2],Blood glucose [4],further results
COC(=O)c1cc(C)n(/C(=N\c2cccc(C(F)(F)F)c2)c2ccccc2)n1,33.5%,–,57.9%,–
COC(=O)c1cc(C)n(/C(=N\CCC(C)C)c2ccccc2)n1,1.3%,91.3%,–,–
COC(=O)c1cc(C)n(/C(=N\c2cccc(C)c2C)c2ccccc2)n1,8.3%,75.6%,–,–
CCCCNC(=N)NC(=N)N [BUFORMIN],–,–,–,Reduction [13]: 50%; Reduction [17]: 25.9%; Reduction [6]: 0%; LD50 [9]: 140 mg/kg; Reduction [15]: 21.9%; LD50 [12]: 300 mg/kg
N=C(N)NC(=N)NCCc1ccccc1 [PHENFORMIN],–,–,–,Reduction [18]: 52.9%; Reduction [19]: 25.3%; Reduction [6]: 0%; Reduction [20]: 46%; Reduction [21]: 62%
COC(=O)c1cc(C)n(/C(=N\c2ccccc2)c2ccccc2Cl)n1,8.9%,70%,–,–
Cc1cc(C)n(/C(=N\CC(C)C)c2ccccc2)n1,10.6%,62.8%,–,–
Cc1ccc(S(=O)(=O)NC(=O)NN2CCCCCC2)cc1 [TOLAZAMIDE],–,–,–,Reduction [22]: 85.6%; Reduction [23]: 51.1%; Reduction [24]: 30.4%; Reduction [25]: 25%; Reduction [26]: 75.8%; Reduction [8]: 50%; LD50 [9]: 1000 mg/kg; Reduction [27]: 28.1%; Reduction [28]: 29.4%; Reduction [29]: 42.9%; Reduction [30]: 26.7%; Reduction [21]: 0%; Reduction [10]: 33.5%; LD50 [12]: 1000 mg/kg
COC(=O)c1cc(-c2ccc(Cl)cc2)n(/C(=N\c2ccccc2)c2ccccc2C)n1,6.3%,71.1%,–,–
COC(=O)c1cc(C)n(/C(=N\c2cccc(OC)c2)c2ccccc2)n1,22%,–,63%,–
COC(=O)c1cc(C)n(/C(=N\c2ccccc2)c2ccc(Cl)c(Cl)c2)n1,24.3%,–,101.5%,–
COC(=O)c1cc(-c2ccc(Cl)cc2)n(/C(=N\C2CCCCC2)c2ccccc2)n1,4.4%,84.9%,–,–
COC(=O)c1cc(C)n(/C(=N\c2ccc(Cl)cc2)c2ccccc2)n1,5.5%,78.7%,–,–
Cc1cc(C)n(/C(=N\c2ccccc2)c2ccccc2)n1,18.3%,–,72.1%,–
COC(=O)c1cc(C)n(/C(=N\c2ccc(C)cc2)c2ccccc2)n1,18.9%,–,71.9%,–
COC(=O)c1cc(C)n(/C(=N\c2ccccc2)c2ccccc2C)n1,21.4%,–,57.7%,–
COC(=O)c1cc(-c2ccc(Cl)cc2)n(/C(=N\c2ccc(Cl)cc2)c2ccccc2)n1,1.2%,77.7%,–,–
CC/N=C(/c1ccccc1)n1nc(C)cc1C,24.7%,58.6%,–,–
COC(=O)c1cc(-c2ccc(Cl)cc2)n(/C(=N\C2CCCCC2)c2ccccc2OC)n1,12.9%,69.2%,–,–
COC(=O)c1cc(-c2ccc(Cl)cc2)n(/C(=N\c2ccc(C)cc2)c2ccc(C)cc2)n1,9%,69.8%,–,–
